Reference: PubChem BioAssay
Inconclusive results are not listed.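 The calls were made as follows, unless noted: active = inhibition over a set limit, the all-compound mean plus 3 SD, in both replicate runs; inconclusive = over that limit in just one replicate run; inactive = at or under that limit in both runs.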

Columns and labels:
[1] = OD615 S. cerevisiae growth inhibition, permissive medium, pilot counter-assay, permissive growth control for S. cerevisiae lifespan shortening project (AID 705;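 active = growth inhibition above 25% in both replicates, a cutoff set 3 SD above the mean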); details: OD615, 24 h, at 10 µM, active compounds read high
Method in brief: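 System: Engineered DeaD yeast | Buffer or medium: SC raffinose/galactose permissive medium | Doses: 10 µM single dose, 0.25% DMSO | Times: 24 h exposure, 30 °C | Measured by: OD615 turbidity read | Read-out: Yeast growth inhibition indicated by reduced 24 h OD615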

[2] = Restrictive medium S. cerevisiae growth inhibition, OD615, pilot screen of yeast lifespan reduction project, restrictive growth control (AID 706;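 active = growth inhibition above a set limit, 3 SD over mean compound inhibition, in both replicates, cut at about 43% in these data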;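 also: modified DeaD lifespan yeast strain shifted to restrictive glucose medium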); details: OD615, 48 h, at 10 µM, active compounds read high
Method in brief: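 Assay system: engineered S. cerevisiae DeaD strain; Buffer or medium: CSMM-D glucose medium; Dosing: 10 µM compound, 0.25% DMSO; Times: cell pre-growth 4 h, compound exposure 48 h, 30 °C; Detection: absorbance (optical density) measured at 615 nm.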

[3] = viability gain of MRP-1-high H69AR cells under doxorubicin, pilot screen, MRP-1 activator project, CellTiter-Glo, duplicate (AID 807;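 active = viability increase at or above a cutoff of the median across tested compounds plus 3 SD, cut at about 8.5% in these data, passing the limit was not always enough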;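 also: compound pretreatment 18-22 h then 72 h combined with doxorubicin; 0% = doxorubicin alone and 100% = vehicle without doxorubicin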); details: H69AR viability with doxorubicin, CellTiter-Glo luminescence; at 10 µM; active compounds read high
[4] = growth suppression of beta-catenin knockout HCT116, pilot screen, human colon tumor cells (AID 823;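 active = cell viability at or below a set limit in both duplicate runs, the limit being the all-compound median minus 4 SD, cut at about 23% in these data, passing the limit was not always enough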;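 also: 0% = wells killed by 20 µM Hyamine and 100% = untreated DMSO cell wells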); details: CellTiter-Glo, 60 h, at 10 µM, active compounds read low
[5] = growth suppression of PTEN-deleted HCT116, pilot screen, cell-based, HCT116 clonal line, CellTiter-Glo (AID 824;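 active = viability at or below 27.92% in each of two runs, the all-compound median minus 4 SD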;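 also: 0% = 20 µM Hyamine control and 100% = vehicle cell control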); details: 60 h, at 10 µM, active compounds read low
[6] = inhibitors of the yeast RAM network, pilot screen, dse1pr::URA3 reporter, 5-FOA selection (AID 869);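 also: 0% = DMSO wells with no growth and 100% = 10 µM 1-NA-PP1 with full growth; RAM network block rescues cells from 5-FOA so hits raise OD615 growth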; details: S. cerevisiae dse1pr::URA3 5-FOA growth, OD615, 2 d; at 10 µM; active compounds read high; strain carries analog-sensitive mutant Cbk1 kinase
[7] = RAM signaling pathway blockade in yeast – S. cerevisiae, Pdr1DBD-CYC8 efflux-inhibited sensitized strain, primary screen (AID 1298;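 active = RAM network inhibition above 8.4% in each of two replicates, 3 SD over the compound average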;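 also: 0% = DMSO untreated cells without growth and 100% = 10 µM 1-NA-PP1 full growth; higher means more yeast growth rescued from 5-FOA killing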); details: S. cerevisiae cbk1-as DSE1-URA3 strain, 5-FOA growth OD615, 2 d; at 50 µM; active compounds read high

Cc1oc(-c2ccccc2F)nc1CS(=O)CC(=O)NCc1cccs1 (configuration not stated)
inactive: growth inhibition [1] -2.83% | growth inhibition [2] 26% | viability increase [3] -2.27% | viability [4] 99.7% | viability [5] 93.4% | inhibition [6] 1.64% | RAM network inhibition [7] 8.65%

CCOC(=O)c1cc(NC(=O)NCc2ccco2)c(C)nc1C
inactive: growth inhibition [1] -7.98% | growth inhibition [2] -25.8% | viability increase [3] -3.46% | viability [4] 105% | viability [5] 99.3% | inhibition [6] 1.57% | RAM network inhibition [7] 4.38%

Cc1c(C(=O)NCC2CCCO2)sc2nc(-c3ccc(F)cc3)cn12 (configuration not stated)
inactive: growth inhibition [1] 3.06% | growth inhibition [2] 0.065% | viability increase [3] 1.26% | viability [4] 95.2% | viability [5] 97.3% | inhibition [6] 0.68% | RAM network inhibition [7] 3.33%

c1ccc(OCc2nn3c(-c4ccccn4)nnc3s2)cc1
inactive: growth inhibition [1] 7.46% | growth inhibition [2] 34% | viability increase [3] 0.02% | viability [4] 104% | viability [5] 94% | inhibition [6] 1.48% | RAM network inhibition [7] 2.54%

CC(=O)NCC(=O)NC1(C(=O)NC2CCCC2)CCCCC1
inactive: growth inhibition [1] -1.73% | growth inhibition [2] -24.5% | viability increase [3] -0.35% | viability [4] 97.8% | viability [5] 99.6% | inhibition [6] 4.11% | RAM network inhibition [7] 2.03%

Cn1c(=O)oc2cc(S(=O)(=O)NCCCN3CCCC3=O)ccc21
inactive: growth inhibition [1] -7.4% | growth inhibition [2] -6.43% | viability increase [3] -2.65% | viability [4] 99% | viability [5] 98.7% | inhibition [6] 0.615% | RAM network inhibition [7] 0.74%

Cc1c(C(=O)NCc2ccc3c(c2)OCO3)oc2ccc(S(=O)(=O)N3CCC(C)CC3)cc12
inactive: growth inhibition [1] -11.5% | growth inhibition [2] -16.7% | viability increase [3] 0.73% | viability [4] 74.7% | viability [5] 73% | inhibition [6] 2.39% | RAM network inhibition [7] 11.2%

CCOC1=NC(C(=O)O)c2ccccc2/C(=C(/C)Cl)N1 (configuration not stated)
inactive: growth inhibition [1] -4.61% | growth inhibition [2] -27.8% | viability increase [3] 0.7% | viability [4] 101% | viability [5] 96.8% | inhibition [6] 0.25% | RAM network inhibition [7] 2.78%

COc1cccc(NC(=O)CN2C(=O)COc3ccc(Cl)cc32)c1
inactive: growth inhibition [1] -12.2% | growth inhibition [2] -17.7% | viability increase [3] -0.8% | viability [4] 90% | viability [5] 84.7% | inhibition [6] 0.405% | RAM network inhibition [7] 0.31%

COc1ccc(-n2c(SCC(=O)Nc3cc(C)on3)nc3c(c2=O)SCC3)cc1
inactive: growth inhibition [1] -13.1% | growth inhibition [2] -6.83% | viability increase [3] 0.28% | viability [4] 112% | viability [5] 95.5% | inhibition [6] 4.46% | RAM network inhibition [7] 6.81%

COC(=O)c1ccsc1NC(=O)c1ccc2c(c1)OCCO2
inactive: growth inhibition [1] 2.02% | growth inhibition [2] -2.86% | viability increase [3] -4.78% | viability [4] 81% | viability [5] 68.1% | inhibition [6] 1.8% | RAM network inhibition [7] 2.08%

Cc1ccc2cc(CCNS(=O)(=O)c3ccc(F)cc3)c(=O)[nH]c2c1
inactive: growth inhibition [1] -11.5% | growth inhibition [2] -8.69% | viability increase [3] -1.91% | viability [4] 93% | viability [5] 80.5% | inhibition [6] 1.72% | RAM network inhibition [7] 1.31%

O=C(O)CCC(=O)NCc1ccc2[nH]c3c(c2c1)CCCC3
inactive: growth inhibition [1] -13.2% | growth inhibition [2] 3.53% | viability increase [3] 0.95% | viability [4] 101% | viability [5] 96.5% | inhibition [6] 1.51% | RAM network inhibition [7] 4.69%

N/C(CC(=O)Nc1cccc(C(F)(F)F)c1)=N/O
inactive: growth inhibition [1] -0.19% | growth inhibition [2] 2.58% | viability increase [3] -1.91% | viability [4] 96.5% | viability [5] 101% | inhibition [6] 1.16% | RAM network inhibition [7] 4.4%

COc1ccccc1-c1c(C)nn2c(C)cc(C)nc12
inactive: growth inhibition [1] -5.75% | growth inhibition [2] -1.54% | viability increase [3] -1.88% | viability [4] 97.5% | viability [5] 97.3% | inhibition [6] 0.895% | RAM network inhibition [7] 1.79%

CCOc1ccccc1C1CC(c2ccc(Cl)cc2)Nc2nc(N)nn21 (configuration not stated)
inactive: growth inhibition [1] 0.515% | growth inhibition [2] 23% | viability increase [3] 1.4% | viability [4] 66.3% | viability [5] 77.6% | inhibition [6] -0.11% | RAM network inhibition [7] 1.24%

COc1ccc(CNc2ccc3cn[nH]c3c2)c(OC)c1OC
inactive: growth inhibition [1] -1.74% | growth inhibition [2] 1.43% | viability increase [3] -2.25% | viability [4] 74.7% | viability [5] 79.7% | inhibition [6] -0.465% | RAM network inhibition [7] 9.01%

O=C(NCc1cccnc1)C1CC(=O)N(c2ccc(F)cc2)C1 (configuration not stated)
inactive: growth inhibition [1] -18% | growth inhibition [2] -11.7% | viability increase [3] 1.27% | viability [4] 93.8% | viability [5] 101% | inhibition [6] 0.485% | RAM network inhibition [7] 2.83%

CCCCN(CC)CCNc1c(NC2CCN(C(=O)OCC)CC2)c(=O)c1=O
inactive: growth inhibition [1] 2.35% | growth inhibition [2] 5.98% | viability increase [3] -0.12% | viability [4] 100% | viability [5] 95% | inhibition [6] 0.09% | RAM network inhibition [7] 3.37%

O=C1c2ccccc2C(O)N1Cc1ccc2c(c1)OCO2 (configuration not stated)
inactive: growth inhibition [1] 4.13% | growth inhibition [2] -0.895% | viability increase [3] -0.74% | viability [4] 103% | viability [5] 106% | inhibition [6] 0.38% | RAM network inhibition [7] 1.6%

O=C(CCn1c(=O)oc2ccccc21)NCc1ccc2c(c1)OCO2
inactive: growth inhibition [1] -11.4% | growth inhibition [2] -19.9% | viability increase [3] -2.85% | viability [4] 100% | viability [5] 91.3% | inhibition [6] 2.35% | RAM network inhibition [7] 6.04%

Cc1ccc(-c2nc(CS(=O)(=O)CC(=O)NCCCN3CCN(C)CC3)c(C)o2)cc1
inactive: growth inhibition [1] -9.1% | growth inhibition [2] -15.2% | viability increase [3] 0.53% | viability [4] 89.4% | viability [5] 94.7% | inhibition [6] 1.34% | RAM network inhibition [7] -0.16%

CN(C)c1ccc(C2N3CC4(C)CN2CC(C)(C3)C4O)cc1 (configuration not stated)
inactive: growth inhibition [1] -21.5% | growth inhibition [2] -10.9% | viability increase [3] 0.46% | viability [4] 101% | viability [5] 99% | inhibition [6] 2.33% | RAM network inhibition [7] 2.42%

CCOC(=O)N1CCN(C(=O)c2ccc3c(SCC(=O)O)c4c(nc3c2)CCC4)CC1
inactive: growth inhibition [1] -7.38% | growth inhibition [2] 3.22% | viability increase [3] -1.86% | viability [4] 102% | viability [5] 93% | inhibition [6] 0.9% | RAM network inhibition [7] 2.81%

O=S(=O)(Cc1ccccc1)N1CCn2c(nc3ccccc32)C1
inactive: growth inhibition [1] -14.1% | growth inhibition [2] -0.745% | viability increase [3] -0.75% | viability [4] 103% | viability [5] 97.5% | inhibition [6] 1.5% | RAM network inhibition [7] 4.75%

Cc1sc2ncn(CC(=O)NCc3ccccn3)c(=O)c2c1S(=O)(=O)N1CCOCC1
inactive: growth inhibition [1] -11.7% | growth inhibition [2] -5.54% | viability increase [3] 1.3% | viability [4] 101% | viability [5] 99.5% | inhibition [6] 0.485% | RAM network inhibition [7] 3.01%

CCOc1ccc(N(CC(=O)Nc2nccs2)S(=O)(=O)c2c(C)noc2C)cc1
inactive: growth inhibition [1] -3.78% | growth inhibition [2] 5.32% | viability increase [3] -1.1% | viability [4] 97.5% | viability [5] 89.1% | inhibition [6] 1.25% | RAM network inhibition [7] 8.94%

Cc1nnc(SCCn2c(N3CCN(c4ccccc4)CC3)nc3c2c(=O)n(C)c(=O)n3C)s1
inactive: growth inhibition [1] -8.87% | growth inhibition [2] -18.3% | viability increase [3] -1.99% | viability [4] 104% | viability [5] 102% | inhibition [6] 1.23% | RAM network inhibition [7] 2.19%

C=CCOC(=O)C1=C(C)N=C2SCCC(=O)N2C1c1ccc(OC(=O)c2ccco2)cc1 (configuration not stated)
inactive: growth inhibition [1] 5.35% | growth inhibition [2] 24.3% | viability increase [3] -0.72% | viability [4] 94.2% | viability [5] 85.8% | inhibition [6] 1.94% | RAM network inhibition [7] 5.69%

O=C(Nc1c(C(=O)N2CCCCC2)cnn1-c1ccccc1)c1ccco1
inactive: growth inhibition [1] -2.23% | growth inhibition [2] -5.33% | viability increase [3] -0.92% | viability [4] 95.2% | viability [5] 95.5% | inhibition [6] 1.14% | RAM network inhibition [7] 0.25%

O=C(NCc1ccc(Cl)c(Cl)c1)c1ccco1
inactive: growth inhibition [1] -5.02% | growth inhibition [2] -2.23% | viability increase [3] -3.58% | viability [4] 90.8% | viability [5] 84.9% | inhibition [6] 1.23% | RAM network inhibition [7] 3.74%

CCSc1nnc(NC(=O)CCn2c(=O)oc3ccccc32)s1
inactive: growth inhibition [1] -3.29% | growth inhibition [2] -6.38% | viability increase [3] -0.78% | viability [4] 102% | viability [5] 103% | inhibition [6] 0.22% | RAM network inhibition [7] 9.53%

Cc1cc(C)n(-c2ncc(-c3ccccc3)nn2)n1
inactive: growth inhibition [1] -2.83% | growth inhibition [2] 29.2% | viability increase [3] -0.89% | viability [4] 105% | viability [5] 105% | inhibition [6] 0.43% | RAM network inhibition [7] 2.61%

CN(c1ccc(C(=O)O)cc1)S(=O)(=O)c1ccccc1
inactive: growth inhibition [1] 0.21% | growth inhibition [2] 5.12% | viability increase [3] -1.24% | viability [4] 99.5% | viability [5] 92.5% | inhibition [6] 1.14% | RAM network inhibition [7] 1.5%

Cc1ccc2[nH]c(=O)c(-c3noc(C(C)C)n3)cc2c1
inactive: growth inhibition [1] -11.9% | growth inhibition [2] -1.75% | viability increase [3] -2.88% | viability [4] 114% | viability [5] 96.5% | inhibition [6] 0.48% | RAM network inhibition [7] 5.62%

CS(=O)(=O)NCCCc1ccccc1
inactive: growth inhibition [1] -3.13% | growth inhibition [2] 9.6% | viability increase [3] -1.36% | viability [4] 96.6% | viability [5] 94.5% | inhibition [6] 0.325% | RAM network inhibition [7] -0.88%
